Test results: ChEMBL document CHEMBL3414431, “Synthesis, biological evaluation and molecular docking of some substituted pyrazolines and isoxazolines as potential antimicrobial agents” (2015)
In brackets after ≈: the same amount, converted by molar mass.

Legend:
Candida albicans [1] = assay: Antimicrobial activity against Candida albicans ATCC 12031 assessed as diameter of zone of inhibition at 2 mg/ml after 24 hrs by agar well diffusion method; format: functional; conditions: ATCC 12031, 24 h, read-out: DIZ
Procedure, shortened: (§1)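 Agar well diffusion. Fungi were grown on Sabouraud dextrose agar and bacteria on nutrient agar (peptone, beef extract, NaCl, agar), with the inoculum spread over the medium. Wells were bored and filled with test drug at 2.0 mg/ml in DMSO. Plates sat 1 h at room temperature for diffusion, then 37 °C for 24 h. Inhibition zone diameter (mm, including well) is reported as mean ± SEM.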

Aspergillus fumigatus [2] = assay: Antimicrobial activity against Aspergillus fumigatus ATCC 1022 assessed as diameter of zone of inhibition at 2 mg/ml after 24 hrs by agar well diffusion method; format: functional; conditions: ATCC 1022, 24 h, read-out: DIZ; procedure, shortened: as §1
Aspergillus versicolor [3] = assay: Antimicrobial activity against Aspergillus versicolor ATCC 10072 assessed as diameter of zone of inhibition at 2 mg/ml after 24 hrs by agar well diffusion method; format: functional; conditions: ATCC 10072, 24 h, read-out: DIZ; procedure, shortened: as §1
Aspergillus flavus [4] = assay: Antimicrobial activity against Aspergillus flavus ATCC 9643 assessed as diameter of zone of inhibition at 2 mg/ml after 24 hrs by agar well diffusion method; format: functional; conditions: ATCC 9643, 24 h, read-out: DIZ; procedure, shortened: as §1
Staphylococcus aureus [5] = assay: Antimicrobial activity against Staphylococcus aureus ATCC 25923 assessed as diameter of zone of inhibition at 2 mg/ml after 24 hrs by agar well diffusion method; format: functional; conditions: ATCC 25923, 24 h, read-out: DIZ; procedure, shortened: as §1
Escherichia coli = assay: Antimicrobial activity against Escherichia coli ATCC 25922 assessed as diameter of zone of inhibition at 2 mg/ml after 24 hrs by agar well diffusion method; format: functional; conditions: ATCC 25922, 24 h, read-out: DIZ; procedure, shortened: as §1
Candida albicans [6] = assay: Antimicrobial activity against Candida albicans ATCC 12031 after 48 hrs by two-fold serial dilution method; format: functional; conditions: ATCC 12031, 48 h
Procedure, shortened: (§2)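 Two-fold serial broth dilution of compounds, 100 down to 3.125 (six levels). Each was inoculated with fungal suspension at 10^6 CFU/mL in suitable broth and incubated at 37 °C for 48 h. Growth was judged by turbidity to assign the minimum inhibitory concentration.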

Aspergillus fumigatus [7] = assay: Antimicrobial activity against Aspergillus fumigatus ATCC 1022 after 48 hrs by two-fold serial dilution method; format: functional; conditions: ATCC 1022, 48 h; procedure, shortened: as §2
Aspergillus versicolor [8] = assay: Antimicrobial activity against Aspergillus versicolor ATCC 10072 after 48 hrs by two-fold serial dilution method; format: functional; conditions: ATCC 10072, 48 h; procedure, shortened: as §2
Aspergillus flavus [9] = assay: Antimicrobial activity against Aspergillus flavus ATCC 9643 after 48 hrs by two-fold serial dilution method; format: functional; conditions: ATCC 9643, 48 h; procedure, shortened: as §2
Staphylococcus aureus [10] = assay: microbe, parasite or virus in culture; conditions: ATCC 25923, 24 h, read-out: DIZ
Candida albicans [11] = assay: Antimicrobial activity against Candida albicans ATCC 12031 assessed as diameter of zone of inhibition at 20 microg/disc after 24 hrs by agar well diffusion method; format: functional; conditions: ATCC 12031, 24 h, read-out: DIZ
Procedure, shortened: (§3)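 Fungal inoculum spread on Sabouraud dextrose agar. 6 mm wells bored and filled with test drug at 2.0 mg/ml in DMSO (stock-as-added). Plates held 1 h at room temperature for diffusion, then incubated at 37 °C for 24 h. Inhibition zone diameter measured in mm, including well diameter. Reported as mean ± SEM.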

Aspergillus fumigatus [12] = assay: Antimicrobial activity against Aspergillus fumigatus ATCC 1022 assessed as diameter of zone of inhibition at 20 microg/disc after 24 hrs by agar well diffusion method; format: functional; conditions: ATCC 1022, 24 h, read-out: DIZ; procedure, shortened: as §3
Aspergillus versicolor [13] = assay: Antimicrobial activity against Aspergillus versicolor ATCC 10072 assessed as diameter of zone of inhibition at 20 microg/disc after 24 hrs by agar well diffusion method; format: functional; conditions: ATCC 10072, 24 h, read-out: DIZ; procedure, shortened: as §3
Aspergillus flavus [14] = assay: Antimicrobial activity against Aspergillus flavus ATCC 9643 assessed as diameter of zone of inhibition at 20 microg/disc after 24 hrs by agar well diffusion method; format: functional; conditions: ATCC 9643, 24 h, read-out: DIZ; procedure, shortened: as §3

SMILES	zone of inhibition at 2000 µg/mL (Candida albicans [1]) [mm]	zone of inhibition at 2000 µg/mL (Aspergillus fumigatus [2]) [mm]	zone of inhibition at 2000 µg/mL (Aspergillus versicolor [3]) [mm]	zone of inhibition at 2000 µg/mL (Aspergillus flavus [4]) [mm]	zone of inhibition at 2000 µg/mL (Staphylococcus aureus [5]) [mm]	zone of inhibition at 2000 µg/mL (Escherichia coli) [mm]	MIC (Candida albicans [6]) [µg/mL]	MIC (Aspergillus fumigatus [7]) [µg/mL]	MIC (Aspergillus versicolor [8]) [µg/mL]	MIC (Aspergillus flavus [9]) [µg/mL]	zone of inhibition at 25 µg/disc (Staphylococcus aureus [10]) [mm]	zone of inhibition at 20 µg/disc (Candida albicans [11]) [mm]	zone of inhibition at 20 µg/disc (Aspergillus fumigatus [12]) [mm]	zone of inhibition at 20 µg/disc (Aspergillus versicolor [13]) [mm]	zone of inhibition at 20 µg/disc (Aspergillus flavus [14]) [mm]
COc1ccc(C2CC(c3c(O)cc(C)c(Cl)c3C)=NN2)cc1 (centres undefined)	18	18	13	12	11	8	50 (≈ 151 µM)	25 (≈ 75.6 µM)	25 (≈ 75.6 µM)	6.25 (≈ 18.9 µM)					
Cc1cc(O)c(C2=NNC(c3cccc(O)c3)C2)c(C)c1Cl (centres undefined)	23	20	21	21	11	9	12.5 (≈ 39.5 µM)	12.5 (≈ 39.5 µM)	6.25 (≈ 19.7 µM)	3.12 (≈ 9.86 µM)					
Cc1cc(O)c(C2=NNC(c3ccc(N(C)C)cc3)C2)c(C)c1Cl (centres undefined)	18	18	13	13	12	8	12.5 (≈ 36.4 µM)	12.5 (≈ 36.4 µM)	12.5 (≈ 36.4 µM)	6.25 (≈ 18.2 µM)					
COc1ccc(C2CC(c3c(O)cc(C)c(Cl)c3C)=NN2)cc1OC (centres undefined)	20	21	16	17	11	8	12.5 (≈ 34.6 µM)	12.5 (≈ 34.6 µM)	12.5 (≈ 34.6 µM)	25 (≈ 69.3 µM)					
COc1cc(C2CC(c3c(O)cc(C)c(Cl)c3C)=NN2)cc(OC)c1OC (centres undefined)	20	21	16	15	10	9	12.5 (≈ 32 µM)	12.5 (≈ 32 µM)	12.5 (≈ 32 µM)	12.5 (≈ 32 µM)					
Cc1cc(O)c(C2=NOC(c3ccccc3)C2)c(C)c1Cl (centres undefined)	22	21	17	15	11	8	25 (≈ 82.8 µM)	12.5 (≈ 41.4 µM)	25 (≈ 82.8 µM)	6.25 (≈ 20.7 µM)					
COc1ccc(C2CC(c3c(O)cc(C)c(Cl)c3C)=NO2)cc1 (centres undefined)	22	16	15	16	11	8	12.5 (≈ 37.7 µM)	25 (≈ 75.3 µM)	25 (≈ 75.3 µM)	6.25 (≈ 18.8 µM)					
Cc1cc(O)c(C2=NOC(c3ccc(Cl)cc3)C2)c(C)c1Cl (centres undefined)	22	20	21	20	12	7	12.5 (≈ 37.2 µM)	6.25 (≈ 18.6 µM)	12.5 (≈ 37.2 µM)	12.5 (≈ 37.2 µM)					
Cc1cc(O)c(C2=NOC(c3ccccc3Cl)C2)c(C)c1Cl (centres undefined)	23	21	20	20	11	8	12.5 (≈ 37.2 µM)	6.25 (≈ 18.6 µM)	12.5 (≈ 37.2 µM)	12.5 (≈ 37.2 µM)					
COc1ccc(C2CC(c3c(O)cc(C)c(Cl)c3C)=NO2)cc1OC (centres undefined)	21	15	14	15	10	9	12.5 (≈ 34.5 µM)	6.25 (≈ 17.3 µM)	12.5 (≈ 34.5 µM)	12.5 (≈ 34.5 µM)					
COc1cc(C)c(Cl)c(C)c1C(=O)C1=NNCC1c1ccccc1 (centres undefined)	19	20	19	21	10	8	25 (≈ 72.9 µM)	6.25 (≈ 18.2 µM)	12.5 (≈ 36.5 µM)	6.25 (≈ 18.2 µM)					
COc1ccccc1C1CNN=C1C(=O)c1c(OC)cc(C)c(Cl)c1C (centres undefined)	21	18	20	19	9	8	12.5 (≈ 33.5 µM)	12.5 (≈ 33.5 µM)	12.5 (≈ 33.5 µM)	6.25 (≈ 16.8 µM)					
COc1cc(C)c(Cl)c(C)c1C(=O)C1=NNCC1c1ccccc1[N+](=O)[O-] (centres undefined)	20	20	19	19	10	9	25 (≈ 64.5 µM)	12.5 (≈ 32.2 µM)	12.5 (≈ 32.2 µM)	12.5 (≈ 32.2 µM)					
O=C(O)c1cn(C2CC2)c2cc(N3CCNCC3)c(F)cc2c1=O [CIPROFLOXACIN]											24				
OC(Cn1cncn1)(Cn1cncn1)c1ccc(F)cc1F [FLUCONAZOLE]							12.5 (≈ 40.8 µM)	12.5 (≈ 40.8 µM)	3.12 (≈ 10.2 µM)	12.5 (≈ 40.8 µM)		21	22	21	21
